Screening results from PubChem.
An excerpt weighted towards active compounds, which were near 3.9% of everything screened.
Pf gamet viab – kills late stage P. falciparum gametocytes | P. falciparum stage V gametocytes, ATP luminescence, 24 h | inhibition, % at 10.9 µM | 0.065% of 150,000 active | AID 743093;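 active means inhibition above the mean plus 3 SD of compounds within the control limits, set per campaign, cut at about 38% in these data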
APP 5'UTR act – APP 5'UTR luciferase reporter activation | SH-SY5Y APP 5'UTR luciferase reporter, luminescence; zero percent = DMSO vehicle wells | activation, % at 2 µM | 1% of 190,000 active | AID 1276;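 active means activation above a set limit, based on mean plus 3 SD of controls, cut at about 140% in these data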
STAT1 activator – activators of IFN-gamma induced STAT1 signaling; NIH 3T3 STAT1-luciferase reporter, luminescence; 100% = IFN-gamma alone, no compound; 2.6% of 200,000 active; activation (% of control), % at 5.5 µM;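 active means activation above the screen-wide mean activation plus 3 SD, cut at about 130% in these data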
STAT1 inh – inhibitors of IFN-gamma induced STAT1 signaling; NIH 3T3 STAT1-luciferase reporter, luminescence; inhibition, % at 5.5 µM; 0.35% of 200,000 active; AID 920;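 active means inhibition above a set limit, the mean inhibition across all tested compounds plus 3 SD, cut at about 34% in these data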
NF-kB expr up – raises NF-kB expression in human neuronal cells; 1.6% of 190,000 active; fold change at 12.5 µM; AID 1239; NF-kB reporter expression; stronger effect = higher value; in the data active means fold change above about 3.3
STAT3 act – STAT3 signaling activation | 0.91% of 190,000 active | U3A cells, IL-6 STAT3-luciferase reporter, luminescence; 100% = signal with IL-6 EC80 alone | activation (% of control), % at 5.6 µM | AID 871;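 active means activation above the screen-wide mean of compound activation plus 3 SD, cut at about 130% in these data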
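Test system: Human STAT1-deficient U3A cells with stable STAT3-luciferase reporter | Also added: Interleukin-6, 33 ng/mL | Timing: Compound pre-incubation 1 h before IL-6, then 6 h stimulation at 37 °C | Technique: Luciferase reporter luminescence | Read-out: Percent of IL-6-only median luminescence | Benchmarks: IL-6-only wells as 100% reference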
Numbers stand for hits; 0 = inactive; - = no result given.

SMILES	Pf gamet viab	APP 5'UTR act	STAT1 activator	STAT1 inh	NF-kB expr up	STAT3 act
N#Cc1ncc(Cc2ccccc2)nc1C#N	0	-	-	-	-	-
Cc1ccc(-c2csc(-c3ccncc3)n2)cc1	0	0	144.5	0	0	0
CCOc1ccc(OCC(=O)Nc2nccs2)cc1	-	156.6	0	60.7	0	0
CC(=O)c1cc(N2CCC(C(=O)O)CC2)ccc1[N+](=O)[O-]	-	0	0	0	0	0
Cc1ccc(-n2c(Cl)c(Cl)nc(Cl)c2=O)cc1	-	0	0	0	0	0
N#CCc1nc(CSc2nc3ccccc3o2)cs1	0	0	0	0	0	0
Cc1ccc(NC(=O)Nc2ccc(F)cc2)nc1	0	0	135.6	0	0	0
CCN=c1scc(C)n1/N=C/c1cc(Br)c(O)c(OC)c1	0	0	0	0	0	0
COc1ccc(C(=O)Nn2c(SCc3cccc([N+](=O)[O-])c3)nc3ccccc3c2=O)cc1	-	0	143.6	0	0	0
CC1=CCC(C(=O)O)C(C(=O)Nc2ccc(-c3nc4ccc(C)cc4s3)cc2)C1 (stereo not given)	0	-	-	-	-	-
CCOc1ccccc1C(=O)Nc1cc(Cl)ccc1O	-	0	0	0	0	0
CCSc1nnc(NC(=O)c2cc(C)nc3ccccc23)s1	0	0	0	0	0	0
CCC(=O)N1c2ccccc2NC2=C(C(=O)CC(c3ccco3)C2)C1c1ccco1 (stereo not given)	0	0	0	0	0	0
Cc1ccc(-c2cc3nc(C)cc(C)n3n2)cc1	0	171.1	134.5	0	5.12	151.6
NC(=O)C1CCN(c2nc(-c3ccc(Br)cc3)cs2)CC1	0	0	130.6	0	0	0
CCC(=O)Nc1cccc(-c2cnc3ccccc3n2)c1	0	0	129.2	0	0	0
COc1ccc(/C=C/c2nc(-c3ccccc3O)n[nH]2)cc1	0	170	0	0	7.6	0
CN(C)S(=O)(=O)c1cccc(-c2nnc(SCC(=O)NCCCCCC(=O)O)n2-c2ccc(F)cc2)c1	-	0	0	0	0	0
CSc1nc2ccc(NC(=O)c3ccc(F)c(F)c3)cc2s1	0	0	140.0	0	0	0
CC(C)(C)NC(=O)c1ccc2nccnc2c1	0	0	0	0	0	0
Cc1ccc(C(=O)Nc2ncc3c(Cl)cccc3n2)cc1	0	140.7	0	0	0	0
O=C(Cc1csc(Nc2nc(=S)[nH]c3ccccc23)n1)N1CCN(c2cccc(C(F)(F)F)c2)CC1	0	0	0	0	0	134.8
CC(C)COc1ccc(-c2nnc(-c3ccco3)o2)cc1	0	187.2	0	0	4.26	0
COc1cc(OC)c(S(=O)(=O)NC(C)C)cc1C(=O)O	0	-	-	-	-	-
CCOC(=O)c1ccc2ncc(-c3ccccc3)nc2c1	0	138.7	148.2	0	4.21	0
SMILES	Pf gamet viab	APP 5'UTR act	STAT1 activator	STAT1 inh	NF-kB expr up	STAT3 act
COCCCNC(=S)N/N=C/c1ccc(OC)c(Br)c1	0	-	-	-	-	-
O=C(O)c1ccc2c(c1)N(Cc1ccccc1)C(=O)c1ccccc1S2	0	-	-	-	-	-
O=C(CCNc1ccc(Cl)cc1)c1cccs1	0	0	130.4	0	0	0
COc1ccc(COc2cccnc2N)cc1	0	-	-	-	-	-
O=C(/C=C/c1ccc(Cl)cc1Cl)c1nc2ccccc2[nH]1	-	0	0	0	0	0
CO/N=C/c1ccc(N2CCCC2)c([N+](=O)[O-])c1	0	0	129.6	0	0	0
CCCn1c(NC(=O)c2ccc(Br)cc2)nc2ccccc21	-	0	0	0	0	134
Cc1[nH]c2ccccc2c1/C=N/Nc1nc2ccccc2[nH]1	0	-	-	-	-	-
C=CCN1C(=O)/C(=C/c2ccc(OC(C)=O)c(OCC)c2[N+](=O)[O-])SC1=S	0	0	0	0	0	0
CCOC(=O)N1CCN(c2nc(C)cc(C(F)(F)F)n2)CC1	-	0	0	0	4.86	0
COc1ccc(-c2noc(CCc3ccccc3)n2)cc1	0	0	133.6	0	0	0
CC(=O)N1C(C(=O)O)CSC1c1ccc(C)cc1 (stereo not given)	-	0	-	-	4.19	-
CC1(C)CC(=O)C(C(=O)C2CCN(S(=O)(=O)c3ccccc3)CC2)C(=O)C1	0	0	0	0	0	0
Cc1cccc(NC(=S)N/N=C/c2c[nH]c3ccccc23)c1	0	0	132	0	0	0
COCCOCCn1c(/C=C/c2ccccc2)nc2ccccc21	-	166.1	135.1	0	5.95	0
CC1(C)CC2(CC(c3ccccc3F)c3ccc(O)c(O)c3O2)NC(=S)N1 (stereo not given)	0	0	0	0	0	0
CC(=O)Nc1cc(S(=O)(=O)Nc2ccccc2C)c(C)cc1C	0	0	0	0	0	0
CCOC(=O)Cn1c(-c2ccccc2)nc2ccccc2c1=O	0	0	129	0	0	0
Clc1ccc(/C=N/Nc2ncnc3nc[nH]c23)cc1	0	-	-	-	-	-
CC1CN/C(=C\C(=O)c2ccc(Cl)cc2)C(=O)N1 (stereo not given)	0	174.6	0	0	4.67	0
CC1=NN(c2ccccc2)C(=O)/C1=C/c1cn(C)c2ccccc12	0	-	-	-	-	-
c1ccc(OCc2nc(-c3cccs3)no2)cc1	0	0	144.9	0	0	0
Cc1nc2ccccc2n1CC(=O)OCC(=O)NCc1ccccc1	0	0	0	0	0	0
CCc1nnc(NC(=O)C2Cc3ccccc3CN2S(=O)(=O)CC)s1 (stereo not given)	0	0	0	0	0	0
N#C/C(=C\c1ccc([N+](=O)[O-])cc1)c1ccccn1	0	0	132	0	0	0
SMILES	Pf gamet viab	APP 5'UTR act	STAT1 activator	STAT1 inh	NF-kB expr up	STAT3 act
COc1ccc(/C=C/C(=O)Nc2cccc(C(C)=O)c2)cc1	0	0	130.2	0	0	0
Cc1ccc(S(=O)(=O)NC(CC(=O)NCC2CCCO2)c2ccccc2)cc1 (stereo not given)	0	0	0	0	0	0
O=C(OCc1nnc(-c2ccc(Cl)cc2)o1)C12CC3CC(CC(O)(C3)C1)C2	0	0	138	0	0	0
Cc1ccnc(NC(=O)c2sc3cc(Cl)ccc3c2Cl)c1	-	171	0	0	3.6	0
CC(C(=O)N1CCOCC1)n1cc([N+](=O)[O-])cn1 (stereo not given)	-	0	0	0	0	0
CCCCNC1=CC(=O)C(=O)c2ccccc21	0	0	0	0	0	0
CC(=O)CSc1ncnc2c1cnn2-c1ccccc1	0	0	0	0	7.19	0
Cc1nnc2n(c1=O)N=C(c1ccc(Cl)cc1)CS2	0	0	132.4	0	0	0
Cc1ccc(Cl)cc1NC(=S)N1CCC(c2ccccc2)C1 (stereo not given)	0	0	0	0	0	0
Cc1ccc(/C=N/c2sc(Cc3ccccc3)c(C)c2C(N)=O)o1	0	0	0	0	0	0
CCOC(=O)c1cnc(SCC(=O)c2ccccc2)nc1N	0	0	144.2	0	3.73	0
CC(=O)COc1ccc(-c2csnn2)cc1	0	-	-	-	-	-
